Results reported in ChEMBL document CHEMBL1138476 (J Med Chem, 2009).

Legend:
Canis familiaris [1] = assay: Effect on respiratory function in spontaneously breathing mongrel dog assessed as change in mean arterial pressure at 5 mg/kg after intravenous infusion for 30 mins (RVb= 4.0+/-3.0 %); format: functional, Canis lupus familiaris, Artery
[2] = Elimination half life in chimpanzee at 0.5 mg/kg, iv; format: ADME, organism-based, Pan troglodytes; set-up: dose 0.5 mg/kg, route intravenous; conditions: in vivo, read-out: beta t1/2 (converted)
Outline: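 One chimpanzee received 0.5 mg/kg iv over 10 min (0.2 mL/kg) in 10% DMAC, 70% propylene glycol and deionized water. Blood was drawn into EDTA predose and at 6, 15, 30 min and 2, 4, 6, 9, 12, 24, 36, 48, 72 and 96 h.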

Canis familiaris [3] = assay: Effect on respiratory function in spontaneously breathing mongrel dog assessed as change in tidal volume at 5 mg/kg after intravenous infusion for 60 mins (RVb= 13.0+/-10.3 %); format: functional, Canis lupus familiaris
[4] = AUC (0 to infinity) in chimpanzee at 1 mg/kg, po; format: ADME, organism-based, Pan troglodytes; set-up: time infinity, dose 1 mg/kg, route oral; conditions: plasma
Outline: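 Chimpanzee PK. Oral: 1 mg/kg in two alert animals, given as a 1 mg/mL suspension in 50–50 (v/v) 0.5% methylcellulose/Tang orange juice with 1% Tween-80. IV: 0.5 mg/kg in one animal in 10% DMAC, 70% propylene glycol and deionized water, infused over 10 min (0.2 mL/kg). EDTA blood was taken predose and at 2–96 h; iv sampling added 6, 15 and 30 min.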

Canis familiaris [5] = assay: Effect on respiratory function in spontaneously breathing mongrel dog assessed as change in minute volume at 5 mg/kg after intravenous infusion for 30 mins (RVb= 1.0+/-9.7 %); format: functional, Canis lupus familiaris
Rattus norvegicus [6] = assay: Ex vivo receptor occupancy of CRF receptor in rat brain at 1 mg/kg, po by [125I]sauvagine binding and autoradiography relative to control; format: functional
Outline: (§1)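 Rats were given 0.3, 1, 3, 10 or 30 mg/kg po in 0.25% Methocel 60 min before sacrifice. Brains were removed, sectioned and frozen at −80 °C. Ex vivo CRF receptor binding gave occupancy relative to vehicle-treated rats, reported as mean ± SEM.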

Rattus norvegicus [7] = assay: Ex vivo receptor occupancy of CRF receptor in rat brain at 10 mg/kg, po by [125I]sauvagine binding and autoradiography relative to control; format: functional; outline: as §1
Rattus norvegicus [8] = assay: Ex vivo receptor occupancy of CRF receptor in rat brain at 0.3 mg/kg, po by [125I]sauvagine binding and autoradiography relative to control; format: functional; outline: as §1

Compound: CC[C@@H](C)Nc1nc(C)nc2c(-c3ccc(OC)nc3C)c(C)nn12 [PEXACERFONT]
- Activity (Canis familiaris [1]): 6.2%
- half-life [2]: 30 h
- Activity (Canis familiaris [3]): 11.5%
- AUC(0-inf) [4]: 11.7 µM·h
- Activity (Canis familiaris [5]): -30.8%
- Activity (Rattus norvegicus [6]): 26%
- Activity (Rattus norvegicus [7]): 69%
- Activity (Rattus norvegicus [8]): 37%
